Experiment [1] has as its system MCF7. Description: Inhibitory concentration of compound against MCF-7 cells by MTS assay. It is filed as functional, cell-based. The conditions noted are these: Homo sapiens. The method, boiled down: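 MCF7 cells seeded at 2000/well in DMEM with 10% FBS and left overnight to adhere; final culture volume 100 µL. Viability read with MTS/PMS (mixed 20:1, 20 µL per well) as A490 after 2-4 h, with cell-free medium plus MTS-PMS as background. % viable cells taken relative to untreated cells; IC50 is the concentration giving 50% viable cells; n = 2.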
A general note: Tetrazolium dyes change colour on reduction, which living cells bring about.

For experiment [2], the target named is T1, Heat shock protein HSP90 (Homo sapiens, UniProt P07900+P08238). Nature of the experiment: […] human epidermal growth factor 2 (Her-2) degradation in MCF-7 cells. It is filed as cell-based. Conditions: mcf7. The method, boiled down: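 MCF7 cells in DMEM with 10% FBS and 10 mM HEPES, treated at 65–70% confluence with compound (1000 nM down to 3 nM, half-log steps) for 16 h. Trypsinized cells stained with PE anti-Her-2 or PE isotype control (1 µg/mL, 15 min). Flow cytometry with 10,000 events; control-subtracted mean fluorescence versus DMSO cells. EC50 = 50% Her-2 degradation; n = 2.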

Experiment [3] deals with T1, Heat shock protein HSP90. Nature of the experiment: Concentration required to inhibit biotin-GM binding to recombinant heat shock protein 90(rHsp90). It is filed as protein assay. A digest of the protocol: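 rHsp90 coated in PBS overnight at 4 °C. Compound at 100–0.3 µM or DMSO for 60 min at 37 °C. Then 10 µM biotinylated geldanamycin 60 min and 20 µg/mL streptavidin-phycoerythrin 60 min, both at 37 °C, with washes between. Fluorescence read at ex 485/em 580 nm, minus an uncoated-well background. % binding inhibition calculated versus DMSO.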

The nature of experiment [4]: Ratio of inhibitory concentration of rHsp90 and cell lysate Hsp90.
Experiment [5] has as its target T1, Heat shock protein HSP90. Nature of the experiment: (§1) Concentration required to inhibit Bis-ANS activity by recombinant heat shock protein 90 (rHSP90) conformational assay. The method, boiled down:
(§2)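 Compound at 100–0.3 µM or DMSO for 60 min at 37 °C, then bis-ANS (0.1 mM stock) for 30 min at 37 °C. Fluorescence read at ex 393/em 484 nm, minus a no-protein background. IC50 = 50% inhibition of bis-ANS signal versus DMSO; n = 2.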

In experiment [6] the target is T1, Heat shock protein HSP90. Description: Concentration of test compound required for inhibition of binding of rHsp90 in MCF-7 cell lysate. It is filed as cell-based. A digest of the protocol:
(§3)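 Lysate incubated ± compound 30 min at 4 °C, then with biotin-GM on streptavidin magnetic beads 1 h at 4 °C. Beads washed three times and boiled in SDS sample buffer. Bound Hsp90 detected by Western blot and band quantitation. IC50 taken as half-maximal inhibition of binding.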

Experiment [7] concerns the target T1, Heat shock protein HSP90. Nature of the experiment: Concentration of test compound required for half-maximal inhibition of binding of Heat shock 90 KD protein by MCF-7 cell lysate assay. It is filed as cell-based. The method, boiled down:
as §3

Experiment [8] in a line: as §1. Details: species or system Homo sapiens. A digest of the protocol:
as §2

As usually defined, the IC50 is the concentration that inhibits the measured activity by half. Regarding `CO[C@H]1/C=C\C=C(/C)C(=O)NC2=CC(=O)C(NC(=O)OCC(C)C)=C(C[C@@H](C)C[C@H](OC)[C@H](O)[C@@H](C)/C=C(\C)[C@@H]1OC(N)=O)C2=O`, the IC50 in experiment [1] is 180 nM; in experiment [2], 120 nM; in experiment [3], 4000 nM; in experiment [5], 4000 nM; in experiment [6], 3 nM. Also, the Ratio in experiment [4] turned out to be 1330.

Regarding `CCCN(CCC)Cc1ccc(C(=O)NC2=C3C[C@@H](C)C[C@H](OC)[C@H](O)[C@@H](C)/C=C(\C)[C@H](OC(N)=O)[C@@H](OC)/C=C\C=C(/C)C(=O)NC(=CC2=O)C3=O)cc1`, the IC50 in experiment [1] worked out at 500 nM; in experiment [2] it was 500 nM; in experiment [3], 3000 nM; in experiment [5] it was 1200 nM.

On to `CO[C@H]1/C=C\C=C(/C)C(=O)NC2=CC(=O)C(NC(=O)c3ccc(CN4CCN(C)CC4)cc3)=C(C[C@@H](C)C[C@H](OC)[C@H](O)[C@@H](C)/C=C(\C)[C@@H]1OC(N)=O)C2=O`, for which the IC50 in experiment [7] worked out at 120 nM; in experiment [2] it was 800 nM; in experiment [3], 5000 nM; in experiment [5], 8000 nM. In experiment [4], the Ratio is 67.

On to `CO[C@H]1/C=C\C=C(/C)C(=O)NC2=CC(=O)C(NC(=O)c3ccc(CN4CCN(c5ccc(Cl)cc5)CC4)cc3)=C(C[C@@H](C)C[C@H](OC)[C@H](O)[C@@H](C)/C=C(\C)[C@@H]1OC(N)=O)C2=O`, for which the concentration for half-maximal inhibition (IC50) in experiment [1] is 150 nM; in experiment [2] it was 250 nM; in experiment [3] it was 1000 nM; in experiment [5], 1000 nM; in experiment [6], 9 nM. The Ratio in experiment [4] was 111.

`CO[C@H]1/C=C\C=C(/C)C(=O)NC2=CC(=O)C(NC(=O)c3cccs3)=C(C[C@@H](C)C[C@H](OC)[C@H](O)[C@@H](C)/C=C(\C)[C@@H]1OC(N)=O)C2=O`: the IC50 in experiment [7] amounted to 40 nM; in experiment [2] it was 400 nM; in experiment [3], 2000 nM; in experiment [5] it was 3000 nM. Also, the Ratio in experiment [4] turned out to be 75.

Turning to `COc1ccc(N2CCN(Cc3ccc(C(=O)NC4=C5C[C@@H](C)C[C@H](OC)[C@H](O)[C@@H](C)/C=C(\C)[C@H](OC(N)=O)[C@@H](OC)/C=C\C=C(/C)C(=O)NC(=CC4=O)C5=O)cc3)CC2)cc1`, the IC50 in experiment [2] was determined as 220 nM; in experiment [3] it was 3000 nM; in experiment [5], 1500 nM.

`CO[C@H]1/C=C\C=C(/C)C(=O)NC2=CC(=O)C(NC(=O)c3ccco3)=C(C[C@@H](C)C[C@H](OC)[C@H](O)[C@@H](C)/C=C(\C)[C@@H]1OC(N)=O)C2=O`: the 50% inhibitory concentration (IC50) in experiment [2] worked out at 500 nM; in experiment [3] it was 4000 nM; in experiment [5], 4000 nM.

In the case of `C=CCNC1=C2C[C@@H](C)C[C@H](OC)[C@H](O)[C@@H](C)/C=C(\C)[C@H](OC(N)=O)[C@@H](OC)/C=C/C=C(\C)C(=O)NC(=CC1=O)C2=O`, the Ratio in experiment [4] was determined as 40. Also, the IC50 in experiment [8] is 700 nM.

With `CO[C@H]1/C=C\C=C(/C)C(=O)NC2=CC(=O)C(c3cccs3)=C(C[C@@H](C)C[C@H](OC)[C@H](O)[C@@H](C)/C=C(\C)[C@@H]1OC(N)=O)C2=O`, the IC50 in experiment [7] came to 55 nM; in experiment [2] it was 250 nM; in experiment [3] it was 1700 nM; in experiment [5], 1700 nM. Further, the Ratio in experiment [4] stood at 31.

Turning to `CO[C@H]1/C=C\C=C(/C)C(=O)NC2=CC(=O)C(NC(=O)c3ccc([N+](=O)[O-])cc3)=C(C[C@@H](C)C[C@H](OC)[C@H](O)[C@@H](C)/C=C(\C)[C@@H]1OC(N)=O)C2=O`, the IC50 is 300 nM in experiment [2], 3500 nM in experiment [3] and 2000 nM in experiment [5].

Take `CO[C@H]1/C=C\C=C(/C)C(=O)NC2=CC(=O)C(NC(=O)OCc3ccc(OC(C)=O)cc3)=C(C[C@@H](C)C[C@H](OC)[C@H](O)[C@@H](C)/C=C(\C)[C@@H]1OC(N)=O)C2=O`: the IC50 was 40 nM in experiment [1], 50 nM in experiment [2], 1000 nM in experiment [3] and 2500 nM in experiment [5].

Take `CO[C@H]1/C=C\C=C(/C)C(=O)NC2=CC(=O)C(NC(=O)c3ccc(CN(C)C)cc3)=C(C[C@@H](C)C[C@H](OC)[C@H](O)[C@@H](C)/C=C(\C)[C@@H]1OC(N)=O)C2=O`: the IC50 in experiment [1] is > 30000 nM; in experiment [2] it was 1700 nM; in experiment [3], 17000 nM; in experiment [5] it was 3000 nM; in experiment [6], 15 nM. For the same compound, the Ratio in experiment [4] amounted to 200.

Regarding `CO[C@H]1/C=C\C=C(/C)C(=O)NC2=CC(=O)C(c3ccccc3)=C(C[C@@H](C)C[C@H](OC)[C@H](O)[C@@H](C)/C=C(\C)[C@@H]1OC(N)=O)C2=O`, the IC50 in experiment [7] was 70 nM; in experiment [2], 280 nM; in experiment [3], 3000 nM; in experiment [5] it was 3000 nM. Besides, the Ratio in experiment [4] worked out at 43.

As for `CCN(Cc1ccccc1)Cc1ccc(C(=O)NC2=C3C[C@@H](C)C[C@H](OC)[C@H](O)[C@@H](C)/C=C(\C)[C@H](OC(N)=O)[C@@H](OC)/C=C\C=C(/C)C(=O)NC(=CC2=O)C3=O)cc1`, the IC50 in experiment [1] turned out to be 200 nM; in experiment [2], 140 nM; in experiment [3], 1100 nM; in experiment [5], 1000 nM; in experiment [6], 12 nM. Moreover, the Ratio in experiment [4] turned out to be 92.

Take `COc1ccccc1C(=O)NC1=C2C[C@@H](C)C[C@H](OC)[C@H](O)[C@@H](C)/C=C(\C)[C@H](OC(N)=O)[C@@H](OC)/C=C\C=C(/C)C(=O)NC(=CC1=O)C2=O`: the IC50 came to 180 nM in experiment [2], 1100 nM in experiment [3] and 1000 nM in experiment [5].

Take `CO[C@H]1/C=C\C=C(/C)C(=O)NC2=CC(=O)C(NC(=O)OCCCCN3CCOCC3)=C(C[C@@H](C)C[C@H](OC)[C@H](O)[C@@H](C)/C=C(\C)[C@@H]1OC(N)=O)C2=O`: the IC50 was determined as 10 nM in experiment [7], 500 nM in experiment [2], 1000 nM in experiment [3] and 1000 nM in experiment [5]. Moreover, the Ratio in experiment [4] turned out to be 100.

(Values after ChEMBL document CHEMBL1149179, “Synthesis and biological evaluation of a new class of geldanamycin derivatives as potent inhibitors of Hsp90” (J Med Chem, 2004).)
